Assay results: article PMC10449033 (European journal of inorganic chemistry, 2023)
Like-named read-outs stand apart in the source and are kept apart here. Values belong to the compound of their own block, whether it stands above or below them.

How the values were obtained:
[1] = molecular target: T1, mitochondrial calcium uniporter (MCU) (Homo sapiens, UniProt Q8NE86); experiment: mCa2+ uptake inhibition in digitonin-permeabilized HeLa cells; type: cell-based; details: for mCa2+ uptake inhibition compared to untreated cells: 25 μM complex, digitonin-permeabilized HeLa cells
T1 sequence (Q8NE86 51-351): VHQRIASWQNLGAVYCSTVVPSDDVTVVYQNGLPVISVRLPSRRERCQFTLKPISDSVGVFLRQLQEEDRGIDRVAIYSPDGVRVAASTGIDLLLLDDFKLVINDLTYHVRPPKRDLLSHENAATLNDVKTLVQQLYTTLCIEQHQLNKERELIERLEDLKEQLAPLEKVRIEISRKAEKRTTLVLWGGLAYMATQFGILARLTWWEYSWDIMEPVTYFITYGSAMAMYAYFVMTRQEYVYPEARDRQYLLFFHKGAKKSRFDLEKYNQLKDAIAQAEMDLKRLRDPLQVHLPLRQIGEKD
T1 sequence (Q9H4I9 48-107 partner limits assumed): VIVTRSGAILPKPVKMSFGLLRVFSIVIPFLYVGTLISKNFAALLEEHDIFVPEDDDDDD
How it was run: (§1)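 Trypsinised cells permeabilised on ice for 15 min in KCl buffer (HEPES, pH 7.2) with 80 μM digitonin and 1 μM thapsigargin. Resuspended with 1 μM Calcium Green-5N and 2 mM succinate (HeLa 5 × 10^6, HEK293T 1 × 10^7 cells mL−1). Complex equilibrated ~200 s at room temperature, then CaCl2 added (HeLa 10, HEK293T 20 μM). Read ex 488/em 528 every 5 s. Rate from exponential time constant vs untreated; Hill IC50; three biological replicates ± SD.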

[2] = molecular target: T1, mitochondrial calcium uniporter (MCU); experiment: mCa2+ uptake inhibition in digitonin-permeabilized HEK293T cells; type: cell-based
How it was run: as §1

[3] = molecular target: T1, mitochondrial calcium uniporter (MCU); details: read-out: mCa2+ uptake inhibition IC50 HeLa, permeabilized HeLa cells, cited from earlier work
[4] = molecular target: T1, mitochondrial calcium uniporter (MCU); details: ref [35],[37],[39],[36]; cited from earlier work
[5] = molecular target: T1, mitochondrial calcium uniporter (MCU); experiment: Mitochondrial Ca2+ uptake in intact HeLa cells using Rhod 2-AM; type: cell-based; details: 50 μM, 2 h, 37 °C, histamine 100 μM
How it was run: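 About 1 × 10^5 HeLa cells left overnight, then exposed to complex (50 μM) in DMEM/10% FBS for 2 h at 37 °C. Loaded with 2 μM Rhod 2-AM in extracellular medium (1 mM CaCl2, 10 mM glucose, BSA, Pluronic F127) for 30 min in the dark at room temperature. Then 30 min dye-free, 15 min at 37 °C. Confocal imaging, ex 561/em 568–712 nm: ~30 s baseline, then histamine (100 μM), frames every 3 s. Per-cell CTCF expressed as F/F0.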

[6] = molecular target: T1, mitochondrial calcium uniporter (MCU); details: read-out: mCa2+ uptake inhibition IC50 HEK293T; permeabilized HEK293T cells; ref [36]; cited from earlier work
HeLa cells = experiment: Mitochondrial membrane potential via JC-1 assay, HeLa cells; type: cell-based; details: 50 μM, 24 h
How it was run: (§2)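 About 1 × 10^5 cells on glass-bottomed dishes, left overnight, then exposed to complex (50 μM) for 24 h at 37 °C. Loaded with 10 μM JC-1 for 30 min in the dark at 37 °C, washed, and imaged in PBS with green (monomer) and red (J-aggregate) filter sets. The positive control was 50 μM CCCP in PBS. Red/green CTCF came from ≥8 cells, normalised to untreated (=1). Three trials ± SD.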

HEK293T cells = experiment: Mitochondrial membrane potential via JC-1 assay, HEK293T cells; type: cell-based; details: 50 μM, 24 h
How it was run: as §2

[7] = Cytotoxicity, MTT assay, HEK293T cells; type: cell-based; details: human
How it was run: (§3)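 Cells seeded at ~4000 per well and left overnight, then exposed to a range of complex concentrations in medium for 72 h. MTT was added at 1 mg mL−1 in FBS-free DMEM for 3 h, and formazan was dissolved in 8:1 DMSO/glycine buffer (pH 10) for absorbance. Viability was normalised to untreated cells (100%), with Hill fit for IC50. Three independent trials ± SD.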

[8] = Cytotoxicity, MTT assay, HeLa cells; type: cell-based; details: human
How it was run: as §3

Compound: CC12CNCCNCC(C(=O)O)(CNCCNC1)C(=O)NCCNC2.[Co+3] [Compound 6, [Co(CO2H,Mesar)]^2+]
IC50 [1]: > 25 µM | IC50 [2]: > 25 µM

Compound: Os245
IC50 ([3]; ref [39]): 103 ± 30 nM | inhibition of MCU-mediated mCa2+ uptake in intact HeLa cells [4]: able to inhibit

Compound: CC12CNCCNCC([N+](=O)[O-])(CNCCNC1)CNCCNC2.[Co+3] [Compound 4, [Co(MeNOsar)]^3+]
IC50 [1]: 2.91 ± 0.26 µM | mCa2+ uptake inhibition compared to untreated cells [1]: comparable to that of 1 | IC50 [2]: 2.73 ± 0.2 µM

inhibition of histamine-induced mCa2+ uptake in intact cells [5]: cannot
Compound: NCCN.NCCN.NCCN.[Co+3] [[Co(en)3]^3+]
IC50 ([3]; ref [36]): 115 ± 13 nM | IC50 [6]: 76 ± 10 nM

Compound: O=[N+]([O-])C12CNCCNCC([N+](=O)[O-])(CNCCNC1)CNCCNC2.[Co+3] [Compound 1, [Co(diNOsar)]^3+]
IC50 [1]: 6.05 ± 0.48 µM | IC50 [2]: 7.98 ± 0.37 µM

Compound: CC(CNCCN)(CNCCN)CNCCN.[Co+3] [Compound 3, [Co(sen)]^3+]
inhibition of histamine-induced mCa2+ uptake in intact cells [5]: statistically significant decrease in mCa^2+ uptake | IC50 [1]: 0.16 ± 0.02 µM | mCa2+ uptake inhibition compared to untreated cells [1]: completely abolish mCa^2+ uptake | IC50 [2]: 0.18 ± 0.02 µM | depolarization of the mitochondrial membrane potential (JC-1) (HeLa cells): did not lead to depolarization | depolarization of the mitochondrial membrane potential (JC-1) (HEK293T cells): did not lead to depolarization

Compound: CCOC(=O)C12CNCCNCC(C)(CNCCNC1)CNCCNC2=O.[Co+3] [Compound 5, [Co(CO2Et,Mesar)]^2+]
IC50 [1]: > 25 µM | IC50 [2]: > 25 µM

Compound: N.N.N.N.N.N.N.N.[Cl][Ru+3].[N-]=[Ru][Cl] [Ru265]
inhibition of histamine-induced mCa2+ uptake in intact cells [5]: significantly diminish mCa^2+ uptake | inhibition of MCU-mediated mCa2+ uptake in intact HeLa cells [4]: able to inhibit

Compound: NC12CNCCNCC(N)(CNCCNC1)CNCCNC2.[Co+3] [Compound 2, [Co(diAMsar)]^3+]
viability at 72 h, 1000 µM [7]: 40% | IC50 [1]: > 25 µM | viability at 72 h, 1000 µM [8]: 40% | IC50 [2]: > 25 µM

Compound: N.N.N.N.N.N.N.N.[Cl][Ru+3].[NH]=[Ru][Cl] [Ru265]
IC50 ([3]; ref [36]): 3.9 ± 1 nM | IC50 [6]: 8.6 ± 2.2 nM

Compound: Os245′
IC50 ([3]; ref [39]): 2.3 ± 0.8 nM
